What was measured:
[1] = thermodynamic solubility assay; assay type: physicochemical; settings: PBS pH 7.4, relative to compound 1
INS-1E β-cells = assay: caspase-3/7 assay in INS-1E β-cells; assay type: cell-based, rat
Summary of the method: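 Rat INS-1E β-cells co-treated with a cytokine mixture and the test compound over a dose range; caspase-3/7 activity read after 48 h. IC50 is fitted from triplicate dose-responses. Maximum activity is expressed as % rescue from cytokine-induced caspase-3/7 activation. For the cytokine-optimization runs, values are the mean ± standard error of three independent experiments with six replicates each.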

STAT1 = assay type: cell-based, rat; settings: co-treatment with IFN-γ, 30 min, immunofluorescence imaging

Row | Structure (SMILES) | fold increase in solubility compared to 1 [1] [fold] | effect on IFN-γ-induced nuclear localization of STAT1 (STAT1) | other results
1 | C[C@@H]1CN([C@@H](C)CO)C(=O)c2cccc(NC(=O)N(C)c3cccc4ccccc34)c2O[C@H]1CN(C)S(=O)(=O)c1ccc2c(c1)OCCO2 [Compound 7b] | 110 | – | –
2 | C[C@@H]1CN([C@@H](C)CO)C(=O)c2cccc(NC(=O)Nc3cccc4ccccc34)c2O[C@H]1CN(C)S(=O)(=O)c1ccc2c(c1)OCCO2 [Compound 1] | – | nearly abolished this nuclear localization of STAT1 | protective effect in the caspase assay (INS-1E β-cells; condition A: standard concentrations of cytokines): small protective effect; rescue efficacy in the caspase assay (INS-1E β-cells; condition B: IL-1β and TNF-α lowered 20- and 10-fold, IFN-γ increased 4-fold): higher rescue efficacy; reduction of caspase activity (INS-1E β-cells; condition C (IFN-γ 500 ng/mL), INS-1E β-cells, 48 h): 74%
3 | C[C@@H]1CN([C@@H](C)CO)C(=O)c2cccc(NC(=O)Nc3cccc4cccnc34)c2O[C@H]1CN(C)S(=O)(=O)c1ccc2c(c1)OCCO2 [Compound 7i, N-(((2R,3R)-5-((S)-1-hydroxypropan-2-yl)-3-methyl-6-oxo-10-(3-(quinolin-8-yl)ureido)-3,4,5,6-tetrahydro-2H-benzo[b][1,5]oxazocin-2-yl)methyl)-N-methyl-2,3-dihydrobenzo[b][1,4]dioxine-6-sulfonamide] | – | nearly abolished this nuclear localization of STAT1 | –
4 | C[C@@H]1CN([C@@H](C)CO)C(=O)c2cccc(NC(=O)Nc3cccc4ncccc34)c2O[C@H]1CN(C)S(=O)(=O)c1ccc2c(c1)OCCO2 [Compound 7f] | 1400 | – | –
5 | C[C@@H]1CN([C@@H](C)CO)C(=O)c2cccc(NC(=O)NCc3cccc4ccccc34)c2O[C@H]1CN(C)S(=O)(=O)c1ccc2c(c1)OCCO2 [Compound 7a] | – | did not inhibit nuclear translocation of STAT1 | activity in the caspase assay (in words) (INS-1E β-cells; INS-1E β-cells): inactive
